PubChem BioAssay AID602315 (Southern Research Specialized Biocontainment Screening …, 2012)
Records with an inconclusive call do not appear. Activity calls are given as the source filed them.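 How the source made its calls: active means inhibition of 30% or more at any tested concentration; inactive means the rest, inconclusive results apart.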

Target: M1-family alanyl aminopeptidase (Plasmodium falciparum 3D7)
Assay: Inhibition of P. falciparum M1 alanyl aminopeptidase – biochemical, QFRET, set 3, counter-screen for PfM17LAP inhibitor project, dose response (AID 602315)
Details: recombinant PfM1AAP, H-Leu-NHMec fluorogenic cleavage
In short: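 Evaluation: % inhibition and fitted IC50; test system: recombinant PfM1AAP enzyme; signal: fluorescence, ex 370/em 460 nm; buffer or medium: Tris pH 7.5 buffer with cobalt chloride; control set: enzyme-free wells as background reference; incubation: enzyme–substrate reaction 90 min at room temperature; also added: 0.1 mM H-Leu-NHMec; dosing: 10 doses, 100–0.2 µM, 1:2 steps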

| Compound | IC50 [µM] |
| --- | --- |
| CCCCOc1cccc(CC(=O)NO)c1 | 26 |
| CCCOc1ccc(CC(=O)NO)cc1 | 16.7 |
| CCCCOc1ccc(C(C)C(=O)NO)cc1 (stereo not drawn) | 28.2 |
| CCC(C)Oc1ccc(CC(=O)NO)cc1 (stereo not drawn) | 20.2 |

Same assay, conditions: recombinant PfM1AAP, H-Leu-NHMec fluorogenic cleavage; at 100 µM (top of the series)

| Compound | inhibition |
| --- | --- |
| CN(C)CCOc1ccc(CC(=O)O)cc1 | inactive |
| CCCCOc1ccc(C(C)(C)C(=O)O)cc1 | inactive |
| CCCCOc1ccc(C(C)(C)C(=O)NO)cc1 | inactive |
| CCCCOc1ccc(C(C)C(=O)O)cc1 (stereo not drawn) | inactive |
| CCCCOc1cccc(CC(=O)OC)c1 | inactive |
| CCCCOc1ccc(C(C)C(=O)OC)cc1 (stereo not drawn) | inactive |
| O=C(NO)c1ccc2ccccc2c1 | inactive |
| CCCCOc1ccc(CN(O)C(=O)c2ccccc2)cc1 | inactive |
| CCCCOc1ccc(CN(O)C(C)=O)cc1 | inactive |
